Series [1] addresses T1, Muscarinic acetylcholine receptor M1 (Homo sapiens) (UniProt P11229).
T1 sequence (whole entry): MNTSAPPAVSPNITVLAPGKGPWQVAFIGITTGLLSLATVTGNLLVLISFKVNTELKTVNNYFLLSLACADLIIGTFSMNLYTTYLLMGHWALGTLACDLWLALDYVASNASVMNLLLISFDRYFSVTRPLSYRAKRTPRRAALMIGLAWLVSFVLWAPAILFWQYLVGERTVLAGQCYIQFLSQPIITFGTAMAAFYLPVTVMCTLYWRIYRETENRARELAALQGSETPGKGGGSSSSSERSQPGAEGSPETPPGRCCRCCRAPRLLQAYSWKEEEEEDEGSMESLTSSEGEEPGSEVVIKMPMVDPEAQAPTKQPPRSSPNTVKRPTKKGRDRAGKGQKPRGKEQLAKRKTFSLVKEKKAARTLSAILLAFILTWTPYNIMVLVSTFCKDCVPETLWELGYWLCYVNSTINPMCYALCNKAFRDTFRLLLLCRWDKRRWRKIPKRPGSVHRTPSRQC
In words: Positive allosteric modulator activity at human muscarinic M1 receptor expressed in CHO cells assessed as effect on acetylcholine-induced intracellular calcium mobilization by FLIPR assay. Format: functional, cell-based. In outline:
(§1)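 CHO cells expressing human M1 were run with an EC20 concentration of acetylcholine. Calcium mobilization was read on a FLIPR384. Potency is reported as the inflection point. Percent max is the compound plus EC20 ACh response relative to the maximal acetylcholine effect.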
(Calcium flux is commonly read through the fluorescence of an indicator in the cells.)

Series [2] addresses T2, Muscarinic acetylcholine receptor M2 (Homo sapiens) (UniProt P08172).
T2 sequence (whole entry): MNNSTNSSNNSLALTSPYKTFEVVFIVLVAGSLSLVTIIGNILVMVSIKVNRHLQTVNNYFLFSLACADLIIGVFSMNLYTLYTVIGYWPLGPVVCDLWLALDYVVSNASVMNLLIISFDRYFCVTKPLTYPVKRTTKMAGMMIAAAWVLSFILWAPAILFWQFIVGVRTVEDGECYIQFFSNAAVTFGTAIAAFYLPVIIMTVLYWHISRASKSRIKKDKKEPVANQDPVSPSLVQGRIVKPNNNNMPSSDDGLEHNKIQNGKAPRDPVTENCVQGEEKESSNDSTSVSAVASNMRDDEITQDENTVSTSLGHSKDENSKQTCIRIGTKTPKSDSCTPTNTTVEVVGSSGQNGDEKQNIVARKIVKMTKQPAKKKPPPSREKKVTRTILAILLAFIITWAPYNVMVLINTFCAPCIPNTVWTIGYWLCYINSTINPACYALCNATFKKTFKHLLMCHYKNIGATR
Briefly: Positive allosteric modulator activity at human muscarinic acetylcholine M2 receptor expressed in CHO cells assessed as effect on acetylcholine-induced intracellular calcium mobilization by FLIPR assay. The series is classed as functional, cell-based.

Series [3] addresses Muscarinic acetylcholine receptor M3 (Homo sapiens) (UniProt P20309). In words: Positive allosteric modulator activity at human muscarinic M3 receptor expressed in CHO cells assessed as effect on acetylcholine-induced intracellular calcium mobilization by FLIPR assay. The series is classed as functional, cell-based.
Series [4] concerns the target T3, Muscarinic acetylcholine receptor M4 (Homo sapiens) (UniProt P08173).
T3 sequence (whole entry): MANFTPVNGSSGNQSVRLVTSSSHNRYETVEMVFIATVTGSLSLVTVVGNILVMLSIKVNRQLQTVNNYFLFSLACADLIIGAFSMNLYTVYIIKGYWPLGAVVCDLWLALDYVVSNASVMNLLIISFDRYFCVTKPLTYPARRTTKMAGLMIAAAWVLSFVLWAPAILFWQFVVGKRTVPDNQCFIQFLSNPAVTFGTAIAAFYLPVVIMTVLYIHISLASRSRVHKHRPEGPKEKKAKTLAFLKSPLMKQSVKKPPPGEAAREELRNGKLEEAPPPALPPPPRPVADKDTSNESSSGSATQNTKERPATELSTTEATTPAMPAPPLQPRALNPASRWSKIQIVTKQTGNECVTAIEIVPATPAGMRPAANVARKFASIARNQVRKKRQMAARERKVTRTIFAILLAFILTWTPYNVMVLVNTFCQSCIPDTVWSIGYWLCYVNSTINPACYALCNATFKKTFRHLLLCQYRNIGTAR
Briefly: Positive allosteric modulator activity at human muscarinic M4 receptor expressed in CHO cells assessed as effect on acetylcholine-induced intracellular calcium mobilization by FLIPR assay. Format: functional, cell-based.

Series [5] deals with T1, Muscarinic acetylcholine receptor M1 (Homo sapiens). Briefly: Positive allosteric modulator activity at human muscarinic M1 receptor expressed in CHO cells assessed as effect on acetylcholine-induced intracellular calcium mobilization by FLIPR assay relative to acetylcholine. Format: functional, cell-based. In outline:
as §1

Series [6] in a line: Plasma protein binding in human serum by equilibrium dialysis method. A general note: In equilibrium dialysis free small molecules cross a membrane that holds back macromolecules.
Series [7] in a line: Plasma protein binding in rat serum by equilibrium dialysis method.

SMILES strings stand for the structures. The source made the active and inactive calls. The rule behind the calls is not given here.

We go through 26 molecules from ChEMBL document CHEMBL1156154, “Heterocyclic fused pyridone carboxylic acid M(1) positive allosteric modulators” (Bioorg Med Chem Lett, 2010).

Sequence of Muscarinic acetylcholine receptor M3 (Homo sapiens) (P20309 whole entry, looked up): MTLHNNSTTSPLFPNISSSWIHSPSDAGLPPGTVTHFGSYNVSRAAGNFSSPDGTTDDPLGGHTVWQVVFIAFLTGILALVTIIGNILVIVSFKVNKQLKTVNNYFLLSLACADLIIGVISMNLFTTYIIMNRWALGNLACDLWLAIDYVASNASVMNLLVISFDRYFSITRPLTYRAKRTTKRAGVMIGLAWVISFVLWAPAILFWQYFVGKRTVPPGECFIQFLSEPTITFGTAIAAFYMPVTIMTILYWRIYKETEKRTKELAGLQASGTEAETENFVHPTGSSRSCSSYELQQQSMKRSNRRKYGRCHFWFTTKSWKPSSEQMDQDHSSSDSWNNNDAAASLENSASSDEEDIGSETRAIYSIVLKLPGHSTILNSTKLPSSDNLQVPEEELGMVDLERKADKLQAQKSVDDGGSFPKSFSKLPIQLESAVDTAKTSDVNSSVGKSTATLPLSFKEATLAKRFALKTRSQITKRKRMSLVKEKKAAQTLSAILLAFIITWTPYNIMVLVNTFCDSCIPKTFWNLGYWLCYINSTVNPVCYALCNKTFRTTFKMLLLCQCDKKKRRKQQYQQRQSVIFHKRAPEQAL

As for `O=C(O)c1cn(Cc2ccc(-n3cccn3)cc2)c2cnccc2c1=O`, in series [1], the IP was 1.14 µM. In addition, the result in series [2], in series [3] and in series [4] was inactive.

Take `Cc1ccnn1-c1ccc(Cn2cc(C(=O)O)c(=O)c3ccncc32)cc1`: the IP in series [1] turned out to be 13 µM. Further, the result in series [2], in series [3] and in series [4] was inactive.

For the molecule `O=C(O)c1cn(Cc2ccc(-c3cccnc3)cn2)c2ccsc2c1=O`, in series [1], the IP worked out at 1.05 µM. Further, the result in series [2], in series [3] and in series [4] was inactive.

What is called Emax is the size of the effect at its maximum, as opposed to the concentration needed. With `O=C(O)c1cn(Cc2ccc(-c3ccccc3)cc2)c2csnc2c1=O`, in series [1], the IP was found to be 3.35 µM. Moreover, the outcome in series [2], in series [3] and in series [4] was inactive. For the same molecule, the Emax in series [5] was 76%.

With `Cc1cn(-c2ccc(Cn3cc(C(=O)O)c(=O)c4ccncc43)cc2)cn1`, the IP in series [1] is 1.03 µM. Moreover, the outcome in series [2], in series [3] and in series [4] was inactive.

With `O=C(O)c1cn(Cc2ccc(-c3ccccc3)cc2)c2nsnc2c1=O`, the IP in series [1] was 3.5 µM. For the same molecule, the result in series [2], in series [3] and in series [4] was inactive. The maximal response (Emax) in series [5] turned out to be 69%.

`O=C(O)c1cn(Cc2ccc(-c3ccsc3)cn2)c2ccsc2c1=O`: the IP in series [1] worked out at 1.66 µM. For the same molecule, the result in series [2], in series [3] and in series [4] was inactive.

A word on the fraction unbound: it is free concentration divided by total concentration. Higher therefore signals weak binding. Turning to `Cn1cc(-c2ccc(Cn3cc(C(=O)O)c(=O)c4sccc43)cc2)cn1`, the fraction unbound in series [6] was 0.066; in series [7] it was 0.009. Further, the IP in series [1] stood at 0.15 µM. Moreover, the outcome in series [2], in series [3] and in series [4] was inactive.

In the case of `O=C(O)c1cn(Cc2ccc(-c3ccccc3)cc2)c2ccccc2c1=O`, the IP in series [1] was 0.21 µM. Moreover, the outcome in series [2], in series [3] and in series [4] was inactive. Moreover, the maximal response (Emax) in series [5] amounted to 92%.

As for `Nc1cccc(-c2ccc(Cn3cc(C(=O)O)c(=O)c4sccc43)nc2)c1`, the fraction unbound was 0.117 in series [6] and 0.099 in series [7]. Moreover, the IP in series [1] came to 0.038 µM. In addition, the outcome in series [2], in series [3] and in series [4] was inactive.

As to `O=C(O)c1cn(Cc2ccc(-c3ccncc3)cc2)c2ccsc2c1=O`, the IP in series [1] was found to be 0.6 µM. Also, the result in series [2], in series [3] and in series [4] was inactive.

As to `O=C(O)c1cn(Cc2ccc(-c3cccnc3)cc2)c2ccsc2c1=O`, the IP in series [1] is 0.57 µM. The outcome in series [2], in series [3] and in series [4] was inactive.

On to `Cc1ccn(-c2ccc(Cn3cc(C(=O)O)c(=O)c4sccc43)cc2)n1`, for which, in series [1], the IP was found to be 0.51 µM. Besides, the outcome in series [2], in series [3] and in series [4] was inactive.

`O=C(O)c1cn(Cc2ccc(-c3ccccc3)cc2)c2ccncc2c1=O`: in series [1], the IP was more than 100 µM. Also, the outcome in series [2], in series [3] and in series [4] was inactive. Besides, the Emax in series [5] was 4%.

`Cc1ccnn1-c1ccc(Cn2cc(C(=O)O)c(=O)c3cccnc32)cc1`: in series [1], the IP amounted to 17.9 µM. Moreover, the result in series [2], in series [3] and in series [4] was inactive.

As for `O=C(O)c1cn(Cc2ccc(-n3cccn3)cc2)c2ncccc2c1=O`, the free fraction (fraction unbound) in series [6] was 0.061; in series [7], 0.048. Besides, the IP in series [1] worked out at 0.81 µM. In addition, the outcome in series [2], in series [3] and in series [4] was inactive.

Turning to `Cc1cn(-c2ccc(Cn3cc(C(=O)O)c(=O)c4cccnc43)cc2)cn1`, the results for the unbound share (fraction unbound) in series [6] and in series [7] were 0.233 and 0.052, respectively. The IP in series [1] is 0.34 µM. Besides, the result in series [2], in series [3] and in series [4] was inactive.

For the molecule `O=C(O)c1cn(Cc2ccc(-c3ccnc(Cl)c3)cn2)c2ccsc2c1=O`, the IP in series [1] came to 0.81 µM. The outcome in series [2], in series [3] and in series [4] was inactive.

`COc1ccc(-c2ccc(Cn3cc(C(=O)O)c(=O)c4sccc43)nc2)cn1`: the IP in series [1] was determined as 2 µM. The outcome in series [2], in series [3] and in series [4] was inactive.

With `O=C(O)c1cn(Cc2ccc(-c3ccccc3)cc2)c2ncncc2c1=O`, the IP in series [1] turned out to be 87.2 µM. For the same molecule, the result in series [2], in series [3] and in series [4] was inactive. Moreover, the Emax in series [5] came out at 48%.

For `O=C(O)c1cn(Cc2ccc(-c3ccccc3)cc2)c2cccnc2c1=O`, in series [1], the IP came to 1.38 µM. Also, the result in series [2], in series [3] and in series [4] was inactive. Further, the Emax in series [5] came out at 92%.

For the molecule `O=C(O)c1cn(Cc2ccc(-c3ccccc3)cc2)c2nnccc2c1=O`, in series [1], the IP is 5.95 µM. Further, the result in series [2], in series [3] and in series [4] was inactive. Besides, in series [5], the Emax is 34%.

Turning to `O=C(O)c1cn(Cc2ccc(-n3ccnc3)cc2)c2ccsc2c1=O`, the fraction unbound in series [6] is 0.199; in series [7], 0.259. In addition, in series [1], the IP stood at 0.24 µM. Further, the outcome in series [2], in series [3] and in series [4] was inactive.

For `CN(C)c1ccc(-c2ccc(Cn3cc(C(=O)O)c(=O)c4sccc43)nc2)cn1`, the IP in series [1] worked out at 0.5 µM. Moreover, the outcome in series [2], in series [3] and in series [4] was inactive.

`Cc1ccn(-c2ccc(Cn3cc(C(=O)O)c(=O)c4cccnc43)cc2)n1`: in series [6], the fraction unbound is 0.012. For the same molecule, the IP in series [1] is 0.56 µM. The outcome in series [2], in series [3] and in series [4] was inactive.

`O=C(O)c1cn(Cc2ccc(-c3ccccc3)cc2)c2cnccc2c1=O`: the IP in series [1] came to 0.43 µM. Besides, the outcome in series [2], in series [3] and in series [4] was inactive. For the same molecule, the maximum response (Emax) in series [5] was determined as 62%.
